ChEMBL document CHEMBL2203249, “Optimization of a small tropomyosin-related kinase B (TrkB) agonist 7,8-dihydroxyflavone active in mouse models of depression” (J Med Chem, 2012)
Active and inactive are the calls of the source. No cut-off for these calls is given here.

Legend:
Mus musculus [1] = test: Agonist activity at TrkB receptor in C57BL/J6 mouse brain assessed as TrkB phosphorylation at tyrosine 816 in hippocampus at 1 mg/kg, po after 2 hrs by immunoblotting analysis; format: functional, organism-based; parameters: dose 1 mg/kg
How it was run: (§1)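 Hippocampus from male C57BL/6J mice was taken 2 h after a single 1 mg/kg oral dose. Brain was homogenised and ultracentrifuged, and 40 μg supernatant was immunoblotted for p-TrkB, p-Akt and p-MAPK.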

Mus musculus [2] = test: Toxicity in C57BL/J6 mouse assessed as increase in locomotion at 2.5 mg/kg, po administered qd for 21 days by locomotor activity assay; format: organism-based; parameters: dose 2.5 mg/kg, route oral; details: in vivo, 504 h
How it was run: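 Male C57BL/6J mice were given compound or saline vehicle by oral gavage once daily for 21 days, with forced swim and tail suspension tests also run. Ambulations (consecutive photobeam breaks) were recorded in automated locomotor chambers for 2 h, binned at 30 min intervals.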

Mus musculus [3] = test: Agonist activity at TrkB receptor in C57BL/J6 mouse brain assessed as Akt phosphorylation at serine 473 in hippocampus at 1 mg/kg, po after 2 hrs by immunoblotting analysis; format: functional, organism-based; parameters: dose 1 mg/kg; how it was run: as §1
CYP3A4 [4] = target: T1, CYP3A4 (Homo sapiens, UniProt P08684); test: Inhibition of CYP3A4 at 30 uM using testosterone substrate; format: ADME; details: probe testosterone
Mus musculus [5] = test: Agonist activity at TrkB receptor in C57BL/J6 mouse brain assessed as TrkB phosphorylation at tyrosine 816 in hippocampus at 2.5 mg/kg, po after 2 hrs by immunoblotting analysis; format: functional, organism-based; parameters: dose 2.5 mg/kg
Mus musculus [6] = test: Agonist activity at TrkB receptor in C57BL/J6 mouse brain assessed as TrkB phosphorylation at tyrosine 816 in dentate gyrus at 2.5 mg/kg, po administered qd for 21 days by immunohistochemical staining; format: functional, organism-based; parameters: dose 2.5 mg/kg
How it was run: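 Mice were gavaged with 2.5 mg/kg/day for 21 days and perfused with 4% paraformaldehyde. Paraffin sections of 6 μm had antigen retrieval by boiling in 10 mM citrate, pH 6.0. Sections were stained with anti-p-TrkB 816 at 1:300 and anti-TrkB at 1:50, with fluorescent secondaries and DAPI, and dentate gyrus was examined.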

Mus musculus [7] = test: Antidepressant activity in C57BL/J6 mouse assessed as reduction of immobility at 2.5 mg/kg, po administered qd for 21 days by tail suspension test; format: functional, organism-based; parameters: dose 2.5 mg/kg
How it was run: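 Male C57BL/6J mice were gavaged once daily for 21 days with 2.5 mg/kg or saline vehicle, then tested for immobility during tail suspension. n=8, Student's t-test.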

[8] = Drug recovery in human plasma at 5 uM; format: ADME, cell-free; details: read-out: Drug uptake
How it was run: (§2)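 Human plasma protein binding was tested at 5 μM, reporting fraction unbound, fraction bound and recovery. The assay was run by a contract lab.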

CYP1A2 = target: T2, CYP1A2 (Homo sapiens, UniProt P05177); test: Inhibition of CYP1A2 at 30 uM; format: ADME
T2 sequence (P05177 whole entry): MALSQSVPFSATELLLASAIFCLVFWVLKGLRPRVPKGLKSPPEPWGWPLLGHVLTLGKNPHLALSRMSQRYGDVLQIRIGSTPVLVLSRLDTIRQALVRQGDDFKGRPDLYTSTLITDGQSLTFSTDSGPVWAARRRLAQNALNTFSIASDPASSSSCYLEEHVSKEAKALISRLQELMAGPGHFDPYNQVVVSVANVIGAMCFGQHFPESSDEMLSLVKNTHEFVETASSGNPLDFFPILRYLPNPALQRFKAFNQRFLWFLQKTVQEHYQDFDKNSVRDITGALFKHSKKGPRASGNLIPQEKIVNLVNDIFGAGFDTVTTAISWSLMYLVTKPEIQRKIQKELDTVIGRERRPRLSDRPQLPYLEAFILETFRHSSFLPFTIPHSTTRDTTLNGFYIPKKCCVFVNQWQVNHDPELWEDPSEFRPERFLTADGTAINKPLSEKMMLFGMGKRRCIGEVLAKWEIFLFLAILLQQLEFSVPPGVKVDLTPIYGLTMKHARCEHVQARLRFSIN
How it was run: (§3)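 CYP inhibition was tested at 3 and 30 μM and reported as percent inhibition. The assay was run by a contract lab.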

[9] = Metabolic stability in human liver microsomes assessed as remaining parent compound at 1 uM after 1 hr in the absence of […]; format: ADME, Microsome; details: read-out: Stability
How it was run: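 Human liver microsomes were incubated with test compound at 1 μM for 1 h. Percent parent remaining was measured with cofactor and in a cofactor-free control. The work was done by a contract lab.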

Plasma = test: Fraction unbound in human plasma at 5 uM; format: ADME, cell-free; how it was run: as §2
CYP2C19 = CYP2C19 (Homo sapiens, UniProt P33261); test: Inhibition of CYP2C19 at 3 uM; format: ADME; how it was run: as §3
HepG2 [10] = test: Genotoxicity in human HepG2 cells assessed as micronuclei formation at 50 uM after 24 hrs by DAPI staining; format: toxicity, cell-based; details: hepg2, 24 h
How it was run: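 HepG2 cells were exposed to 50 μM for 24 h, with benzo(a)pyrene as positive control. Cells were swollen in hypotonic KCl/NaCl for 10 min at 37°C, fixed in methanol/acetic acid 3:1 and stained with DAPI at 2 μg/ml. Three independent experiments, one-way ANOVA.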

CYP2C9 [11] = target: T3, CYP2C9 (Homo sapiens, UniProt P11712); test: Inhibition of CYP2C9 at 30 uM; format: ADME; how it was run: as §3
CYP3A4 [12] = target: T1, CYP3A4; test: Inhibition of CYP3A4 at 3 uM using testosterone substrate; format: ADME; details: probe testosterone
HepG2 [13] = test: Cytotoxicity against human HepG2 cells assessed as cell death upto 100 uM after 24 hrs by LDH assay; format: cell-based; details: hepg2, 24 h
How it was run: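 HepG2 cells were exposed to a range of concentrations up to 100 μM for 24 h, and cytotoxicity was measured by LDH release. n=3.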

CYP2C9 [14] = target: T3, CYP2C9; test: Inhibition of CYP2C9 at 3 uM; format: ADME; how it was run: as §3
Mus musculus [15] = test: Agonist activity at TrkB receptor in C57BL/J6 mouse brain assessed as Akt phosphorylation at serine 473 in hippocampus at 2.5 mg/kg, po after 2 hrs by immunoblotting analysis; format: functional, organism-based; parameters: dose 2.5 mg/kg
CYP3A4 [16] = target: T1, CYP3A4; test: Inhibition of CYP3A4 at 3 uM using modazolam substrate; format: ADME; details: probe midazolam (printed: modazolam)
Mus musculus [17] = species on record: Mus musculus; test: Agonist activity at TrkB receptor in C57BL/J6 mouse brain assessed as TrkB phosphorylation at tyrosine 706 in hippocampus at […] by immunoblotting analysis; format: functional, organism-based
[18] = target: BDNF/NT-3 growth factors receptor (Rattus norvegicus) (UniProt Q63604); test: Agonist activity at TrkB receptor in rat primary neurons assessed as Akt phosphorylation at 500 nM after 15 mins by immunoblotting analysis; format: functional
How it was run: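 Primary cortical cultures from E17 rat embryos were exposed to 500 nM for 15 min. Lysates were immunoblotted for p-TrkB and p-Akt (20 μg per lane). Two replicate experiments.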

Mus musculus [19] = test: Agonist activity at TrkB receptor in C57BL/J6 mouse brain assessed as TrkB phosphorylation at tyrosine 816 in hippocampus at 2.5 mg/kg, po […] by Western blotting analysis; format: functional, organism-based; parameters: dose 2.5 mg/kg
How it was run: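 Male C57BL/6J mice were gavaged with 2.5 mg/kg/day for 21 days, with saline vehicle controls. Hippocampus was collected after the behavioural tests, and BrdU at 100 mg/kg i.p. was given 2 h before sacrifice. Lysates were immunoblotted for p-TrkB, total TrkB and p-Akt, and the p-TrkB/TrkB ratio was determined. Two replicate experiments, Student's t-test.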

Liver microsomes = test: Metabolic stability in human liver microsomes assessed as formation of reactive metabolites at 1 uM after 1 hr; format: ADME, Microsome

T3 sequence (P11712 whole entry): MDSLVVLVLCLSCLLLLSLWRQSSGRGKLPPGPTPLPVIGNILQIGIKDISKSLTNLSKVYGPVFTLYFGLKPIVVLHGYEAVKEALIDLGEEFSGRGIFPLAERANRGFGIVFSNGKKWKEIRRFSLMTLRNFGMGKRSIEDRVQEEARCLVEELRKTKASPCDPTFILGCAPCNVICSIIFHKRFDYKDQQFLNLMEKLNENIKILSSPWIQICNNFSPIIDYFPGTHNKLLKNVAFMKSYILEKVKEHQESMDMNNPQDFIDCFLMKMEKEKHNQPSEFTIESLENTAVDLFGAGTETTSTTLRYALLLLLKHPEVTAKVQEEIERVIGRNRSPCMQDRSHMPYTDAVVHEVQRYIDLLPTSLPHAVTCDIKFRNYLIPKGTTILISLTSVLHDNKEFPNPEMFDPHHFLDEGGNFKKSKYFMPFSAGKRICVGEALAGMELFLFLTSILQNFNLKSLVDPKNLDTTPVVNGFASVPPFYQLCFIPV
T1 sequence (P08684 whole entry): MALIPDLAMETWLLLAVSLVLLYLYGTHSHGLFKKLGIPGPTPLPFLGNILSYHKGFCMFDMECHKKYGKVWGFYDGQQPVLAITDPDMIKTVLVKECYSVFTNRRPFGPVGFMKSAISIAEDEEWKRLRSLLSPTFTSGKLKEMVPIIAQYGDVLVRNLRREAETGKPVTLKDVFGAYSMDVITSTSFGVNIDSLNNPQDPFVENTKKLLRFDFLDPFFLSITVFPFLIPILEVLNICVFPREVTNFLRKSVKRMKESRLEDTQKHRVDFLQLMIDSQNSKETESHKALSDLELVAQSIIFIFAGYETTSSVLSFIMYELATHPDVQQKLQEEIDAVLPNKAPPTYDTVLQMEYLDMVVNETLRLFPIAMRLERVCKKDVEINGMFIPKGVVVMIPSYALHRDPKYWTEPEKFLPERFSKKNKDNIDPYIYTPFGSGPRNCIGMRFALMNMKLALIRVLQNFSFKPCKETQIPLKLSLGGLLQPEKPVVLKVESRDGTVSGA
Chain of CYP2C19 (P33261 whole entry): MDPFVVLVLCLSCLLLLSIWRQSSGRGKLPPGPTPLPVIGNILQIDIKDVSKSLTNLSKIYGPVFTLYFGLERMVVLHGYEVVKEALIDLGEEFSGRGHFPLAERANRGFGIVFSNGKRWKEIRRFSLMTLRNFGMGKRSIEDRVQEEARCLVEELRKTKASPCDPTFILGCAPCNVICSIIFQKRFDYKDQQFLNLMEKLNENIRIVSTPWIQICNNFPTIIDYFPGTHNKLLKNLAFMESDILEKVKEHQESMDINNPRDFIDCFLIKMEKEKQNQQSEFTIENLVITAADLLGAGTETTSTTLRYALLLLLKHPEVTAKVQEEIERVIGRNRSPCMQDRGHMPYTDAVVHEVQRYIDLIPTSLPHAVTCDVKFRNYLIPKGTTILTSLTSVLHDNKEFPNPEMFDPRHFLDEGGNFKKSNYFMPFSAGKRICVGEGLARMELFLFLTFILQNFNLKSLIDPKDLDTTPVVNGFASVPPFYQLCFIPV
Chain of BDNF/NT-3 growth factors receptor (Rattus norvegicus) (Q63604 whole entry): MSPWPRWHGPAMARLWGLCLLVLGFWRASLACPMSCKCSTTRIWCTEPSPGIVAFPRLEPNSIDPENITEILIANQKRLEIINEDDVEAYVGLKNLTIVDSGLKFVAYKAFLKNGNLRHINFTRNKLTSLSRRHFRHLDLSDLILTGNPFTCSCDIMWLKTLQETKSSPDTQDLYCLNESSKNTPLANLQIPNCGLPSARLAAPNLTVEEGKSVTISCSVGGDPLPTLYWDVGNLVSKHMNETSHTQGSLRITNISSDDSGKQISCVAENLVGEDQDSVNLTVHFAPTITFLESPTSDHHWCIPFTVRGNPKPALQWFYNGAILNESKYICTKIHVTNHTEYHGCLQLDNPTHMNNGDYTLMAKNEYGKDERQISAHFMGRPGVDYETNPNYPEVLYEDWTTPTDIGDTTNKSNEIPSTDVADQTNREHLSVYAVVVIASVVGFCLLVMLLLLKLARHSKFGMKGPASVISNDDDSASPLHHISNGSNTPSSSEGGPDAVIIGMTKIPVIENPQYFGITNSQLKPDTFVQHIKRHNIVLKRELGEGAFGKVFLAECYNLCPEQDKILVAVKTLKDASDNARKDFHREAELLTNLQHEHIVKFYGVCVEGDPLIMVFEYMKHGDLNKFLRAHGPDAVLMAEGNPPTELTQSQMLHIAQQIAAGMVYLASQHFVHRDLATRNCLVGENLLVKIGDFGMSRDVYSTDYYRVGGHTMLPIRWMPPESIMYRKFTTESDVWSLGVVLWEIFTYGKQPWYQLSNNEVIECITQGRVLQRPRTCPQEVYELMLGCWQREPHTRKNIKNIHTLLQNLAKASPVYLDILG

Row | inhibition at 30 µM (CYP3A4 [4]) | remaining at 5 µM [8] | inhibition at 30 µM (CYP1A2) | remaining at 1 h, 1 µM [9] | Fu (Plasma) | inhibition at 3 µM (CYP2C19) | inhibition at 30 µM (CYP2C9 [11]) | inhibition at 3 µM (CYP3A4 [12]) | inhibition at 3 µM (CYP2C9 [14]) | inhibition at 3 µM (CYP3A4 [16]) | Structure (SMILES) | Activity (Mus musculus [1]) | Activity (Mus musculus [2]) | Activity (Mus musculus [3]) | Activity (Mus musculus [5]) | Activity (Mus musculus [6]) | Activity (Mus musculus [7]) | Activity (HepG2 [10]) | Activity (HepG2 [13]) | Activity (Mus musculus [15]) | Activity (Mus musculus [17]) | further results
1 | 43.3% | 86.3% | 66.1% | 92.2% | 0.03% | 11.1% | 73.6% | 4.5% | 12.4% | 10.8% | Cc1nc2ccc3c(=O)cc(-c4ccc(N5CCCC5)cc4)oc3c2[nH]1 | Active | Non-toxic | Active | Active | Active | Active | Non-toxic | Non-toxic | Active | Active | Activity [18]: Active; Activity (Mus musculus [19]): Active; Stability (Liver microsomes): Stable
2 | 18.7% | 97% | 75.9% | 79.6% | 0.07% | 16.2% | 52.9% | 3.4% | 11.9% | 3.9% | O=c1cc(-c2ccc(N3CCCC3)cc2)oc2c1ccc1cc[nH]c12 | Active | Non-toxic | Active | Active | Active | inactive | Non-toxic | Non-toxic | Active | Active | Activity [18]: Active; Activity (Mus musculus [19]): Active; Stability (Liver microsomes): Unstable
